Data set [1] concerns Rattus norvegicus. Description: Analgesic activity against L5/L6 spinal nerve ligation-induced neuropathic pain Sprague-Dawley rat model assessed as maximal decrease in neuropathic pain by measuring increase in paw withdrawal threshold in response to von frey filament at 1 to 4 mg/kg, sc compound administered at day 14 after ligation and measured at 30 mins after drug dosing by up and down method. The data set is classed as functional, organism-based. Summed up: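 Rats with spinal nerve ligation were dosed s.c. Paw withdrawal threshold measured with von Frey filaments up to 1.5 h after dosing. Mean±SEM, n=7-8, compared with vehicle.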

Data set [2] can be described thus: Toxicity in ICR mouse assessed as skin irritation by measuring ear scratching administered topically and measured for 30 mins. Particulars: in vivo, topical_or_ocular, 0.5 h. The method in brief:
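Ear scratching test: a solution of the agent was applied to mouse ears, and scratching movements were counted over the following 30 min.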

A short description of data set [3]: Genotoxicity in Salmonella typhimurium TA97 incubated for 48 hrs in presence of rat S9 by Ames test. The data set is classed as toxicity, subcellular. Particulars: salmonella enterica subsp. enterica serovar typhimurium, s9, 48 h.
A short description of data set [4]: Genotoxicity in CHO-WBLT cells assessed as chromosomal aberration incubated for 6 hrs in presence of rat S9 by FISH painting analysis. The data set is classed as toxicity, subcellular, Cricetulus griseus. Particulars: chinese hamster, s9, 6 h.
A short description of data set [5]: Genotoxicity in Salmonella typhimurium TA1535 incubated for 48 hrs in presence of rat S9 by Ames test. The class given is toxicity, subcellular. Particulars: salmonella enterica subsp. enterica serovar typhimurium, s9, 48 h.
A short description of data set [6]: Genotoxicity in Salmonella typhimurium TA102 incubated for 48 hrs in presence of rat S9 by Ames test. The class given is toxicity, subcellular. Particulars: salmonella enterica subsp. enterica serovar typhimurium, s9, 48 h.
Data set [7] can be described thus: Genotoxicity in Salmonella typhimurium TA1537 incubated for 48 hrs by Ames test. Particulars: salmonella enterica subsp. enterica serovar typhimurium. The data set is classed as toxicity.
The nature of data set [8]: Drug uptake in porcine skin assessed as dermal accumulation applied topically as carbopol-gel with 1% formulation measured for 8 hrs by Franz diffusion cell based in vitro transdermal delivery test. The class given is ADME, tissue-based, Sus scrofa, Zone of skin. Particulars: pig.
In data set [9] the target is Transient receptor potential cation channel subfamily V member 1 (Homo sapiens, UniProt Q8NER1). Description: Displacement of [3H]-RTX from human TRPV1 expressed in CHO cells incubated for 60 mins by radioligand competition assay based scintillation counting method. The class given is cell-based.
Sequence of Transient receptor potential cation channel subfamily V member 1 (Homo sapiens, UniProt Q8NER1) (Q8NER1 whole entry): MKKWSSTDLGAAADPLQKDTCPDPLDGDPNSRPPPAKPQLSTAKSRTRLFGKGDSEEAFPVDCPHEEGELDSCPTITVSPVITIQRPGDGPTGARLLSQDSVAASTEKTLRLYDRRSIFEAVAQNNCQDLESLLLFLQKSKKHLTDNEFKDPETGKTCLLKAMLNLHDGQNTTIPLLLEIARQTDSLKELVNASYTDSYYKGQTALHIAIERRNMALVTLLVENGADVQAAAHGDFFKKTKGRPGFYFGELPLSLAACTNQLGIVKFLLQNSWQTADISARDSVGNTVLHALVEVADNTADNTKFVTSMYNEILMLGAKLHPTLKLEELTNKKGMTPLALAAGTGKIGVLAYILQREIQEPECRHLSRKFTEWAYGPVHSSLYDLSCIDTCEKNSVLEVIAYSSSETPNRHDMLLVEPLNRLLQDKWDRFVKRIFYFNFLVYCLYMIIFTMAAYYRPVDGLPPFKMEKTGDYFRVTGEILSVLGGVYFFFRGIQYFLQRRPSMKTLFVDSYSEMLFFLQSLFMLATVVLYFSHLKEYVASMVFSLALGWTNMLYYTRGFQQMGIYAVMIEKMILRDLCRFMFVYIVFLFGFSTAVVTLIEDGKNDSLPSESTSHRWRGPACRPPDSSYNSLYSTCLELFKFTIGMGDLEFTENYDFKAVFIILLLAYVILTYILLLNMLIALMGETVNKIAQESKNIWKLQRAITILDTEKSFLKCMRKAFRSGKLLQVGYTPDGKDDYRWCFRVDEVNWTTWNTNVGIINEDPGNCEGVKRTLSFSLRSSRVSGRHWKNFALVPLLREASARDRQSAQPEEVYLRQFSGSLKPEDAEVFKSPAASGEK
A short description of data set [10]: Toxicity in ICR mouse assessed as ear edema administered topically and measured after 30 mins. Particulars: in vivo, topical_or_ocular, 0.5 h. The method in brief: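 Ear swelling test: a solution of the agent was applied to mouse ears, and ear punch biopsies were collected 30 min later and weighed.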
For data set [11], the target named is T1, Transient receptor potential cation channel subfamily V member 1 (Rattus norvegicus, UniProt O35433). Description: Agonist activity at rat TRPV1 expressed in CHO cells assessed as increase in 45Ca2+ uptake incubated for 5 mins by liquid scintillation counting method. The class given is cell-based. The method in brief:
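Human or rat TRPV1 heterologously expressed in CHO cells; agonism read as 45Ca2+ uptake, run as previously described. Values are the mean of at least three experiments.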

Data set [12] is described as follows: Genotoxicity in CHO-WBLT cells assessed as chromosomal aberration incubated for 6 hrs in presence of rat S9 by Q-banding technique. The class given is toxicity, subcellular, Cricetulus griseus. Particulars: chinese hamster, s9, 6 h.
For data set [13], the target named is Transient receptor potential cation channel subfamily V member 1 (Rattus norvegicus) (UniProt O35433). In words: Partial agonist activity at rat TRPV1 expressed in CHO cells assessed as maximal increase in 45Ca2+ uptake incubated for 5 mins by liquid scintillation counting method relative to capsaicin. The data set is classed as cell-based. The method in brief: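 Human or rat TRPV1 heterologously expressed in CHO cells; functional agonism read as 45Ca2+ uptake. Values are means of at least three experiments.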
Sequence of Transient receptor potential cation channel subfamily V member 1 (Rattus norvegicus) (O35433 whole entry): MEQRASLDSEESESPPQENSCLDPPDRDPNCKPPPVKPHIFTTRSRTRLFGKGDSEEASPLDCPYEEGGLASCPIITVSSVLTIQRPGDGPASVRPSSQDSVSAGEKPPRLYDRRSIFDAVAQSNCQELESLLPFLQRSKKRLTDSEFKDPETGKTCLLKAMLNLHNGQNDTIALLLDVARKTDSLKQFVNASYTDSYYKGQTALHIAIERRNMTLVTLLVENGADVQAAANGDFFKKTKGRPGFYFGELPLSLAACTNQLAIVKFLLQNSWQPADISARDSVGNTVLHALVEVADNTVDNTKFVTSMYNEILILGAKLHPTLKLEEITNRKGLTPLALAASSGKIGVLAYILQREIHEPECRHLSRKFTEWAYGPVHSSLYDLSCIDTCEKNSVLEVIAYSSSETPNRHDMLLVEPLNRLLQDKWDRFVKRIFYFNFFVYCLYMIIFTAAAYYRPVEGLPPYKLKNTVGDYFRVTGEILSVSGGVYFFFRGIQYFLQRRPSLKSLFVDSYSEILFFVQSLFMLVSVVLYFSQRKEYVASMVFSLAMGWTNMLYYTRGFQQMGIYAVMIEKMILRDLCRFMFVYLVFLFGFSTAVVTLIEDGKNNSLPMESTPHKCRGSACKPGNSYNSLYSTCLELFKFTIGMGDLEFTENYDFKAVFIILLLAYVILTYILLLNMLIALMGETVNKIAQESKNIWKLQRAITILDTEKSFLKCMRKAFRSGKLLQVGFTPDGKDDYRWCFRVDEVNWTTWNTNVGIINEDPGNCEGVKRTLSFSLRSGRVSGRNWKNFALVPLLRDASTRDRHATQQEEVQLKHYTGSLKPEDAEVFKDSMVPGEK

The target in data set [14] is Transient receptor potential cation channel subfamily A member 1 (Mus musculus) (UniProt Q8BLA8). In words: Agonist activity at mouse TRPA1 expressed in HEK293 cells assessed as increase in calcium influx at 0.3 to 30 uM incubated for 1 min by Fluo-4-AM dye based FLIPR assay. The data set is classed as cell-based. Summed up:
(§1)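 Cells individually transfected with a single TRP channel (TRPV1, hTRPA1, mTRPA1, mTRPV3 or mTRPM8). Intracellular calcium influx recorded by FLIPR after the test compound was applied. Each cell type was also challenged with an agonist suited to its own TRP channel.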

Data set [15] is described as follows: Toxicity in po dosed ICR mouse administered as single dose. The class given is organism-based. Particulars: in vivo.
The target of data set [16] is T2, Transient receptor potential cation channel subfamily V member 3 (Mus musculus) (UniProt Q8K424).
T2 sequence (whole entry): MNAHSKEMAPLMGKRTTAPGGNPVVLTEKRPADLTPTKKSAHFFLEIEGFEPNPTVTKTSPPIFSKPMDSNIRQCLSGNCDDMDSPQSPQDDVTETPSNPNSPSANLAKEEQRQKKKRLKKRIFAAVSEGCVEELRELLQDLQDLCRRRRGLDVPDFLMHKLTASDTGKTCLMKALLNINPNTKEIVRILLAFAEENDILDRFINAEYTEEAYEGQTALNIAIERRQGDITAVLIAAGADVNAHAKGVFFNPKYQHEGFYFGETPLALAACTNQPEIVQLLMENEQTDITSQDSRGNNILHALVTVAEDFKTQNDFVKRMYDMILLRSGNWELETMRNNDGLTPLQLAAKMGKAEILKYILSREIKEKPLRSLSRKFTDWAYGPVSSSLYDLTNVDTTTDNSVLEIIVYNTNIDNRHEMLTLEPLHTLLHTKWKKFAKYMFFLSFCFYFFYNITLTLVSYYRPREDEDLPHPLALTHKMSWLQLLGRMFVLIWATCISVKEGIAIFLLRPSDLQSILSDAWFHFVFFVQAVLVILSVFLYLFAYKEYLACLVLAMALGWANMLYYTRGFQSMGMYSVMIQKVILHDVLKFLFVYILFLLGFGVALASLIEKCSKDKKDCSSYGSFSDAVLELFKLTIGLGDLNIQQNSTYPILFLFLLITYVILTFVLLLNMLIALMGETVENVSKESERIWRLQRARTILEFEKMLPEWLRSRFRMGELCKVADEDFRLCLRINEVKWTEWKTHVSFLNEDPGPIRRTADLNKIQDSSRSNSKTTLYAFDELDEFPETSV
Description: Agonist activity at mouse TRPV3 expressed in HEK293 cells assessed as increase in calcium influx at 0.3 to 30 uM incubated for 1 min by Fluo-4-AM dye based FLIPR assay. The data set is classed as cell-based. Summed up: as §1

A short description of data set [17]: Toxicity in ip dosed ICR mouse administered as single dose. The class given is organism-based. Particulars: in vivo.
Data set [18] is described as follows: Genotoxicity in Salmonella typhimurium TA1538 incubated for 48 hrs in presence of rat S9 by Ames test. The data set is classed as toxicity, subcellular. Particulars: salmonella enterica subsp. enterica serovar typhimurium, s9, 48 h.
Data set [19] relates to Rattus norvegicus. Description: Analgesic activity against L5/L6 spinal nerve ligation-induced neuropathic pain Sprague-Dawley rat model assessed as decrease in neuropathic pain by measuring increase in paw withdrawal threshold in response to von frey filament at 5 to 10 mg/kg, ip compound administered at day 14 after ligation and measured up to 1.5 hrs after drug dosing by up and down method relative to control. The data set is classed as functional. The method in brief:
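Rat spinal nerve ligation model of neuropathic pain. Compound was given i.p. at 1, 2, 5 or 10 mg/kg; a gabapentin 65 mg/kg i.p. arm and a saline i.p. arm were run alongside. Von Frey withdrawal thresholds were taken pre-surgery and on days 1, 7 and 14, then at 0.5, 1 and 1.5 h post-dose. Mean±SEM, n=7-8.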

For data set [20], the target named is T1, Transient receptor potential cation channel subfamily V member 1. Description: Displacement of [3H]-RTX from rat TRPV1 expressed in CHO cells incubated for 60 mins by radioligand competition assay based scintillation counting method. The class given is cell-based.
A short description of data set [21]: Genotoxicity in Salmonella typhimurium TA100 incubated for 48 hrs by Ames test. The data set is classed as toxicity. Particulars: salmonella enterica subsp. enterica serovar typhimurium.
A short description of data set [22]: Genotoxicity in Salmonella typhimurium TA1535 incubated for 48 hrs by Ames test. The data set is classed as toxicity. Particulars: salmonella enterica subsp. enterica serovar typhimurium.

pEC50, pKi: −log10 of the molar value. The source made the active and inactive calls. A value given as a limit tells only on which side of the number the result lay.

Experimental findings from ChEMBL document CHEMBL4376835, “Discovery of Nonpungent Transient Receptor Potential Vanilloid 1 (TRPV1) Agonist as Strong Topical Analgesic” (J Med Chem, 2020) are described below.

T1 sequence (O35433 whole entry): as the sequence (O35433 whole entry) above
Sequence of Transient receptor potential cation channel subfamily A member 1 (Mus musculus) (Q8BLA8 whole entry): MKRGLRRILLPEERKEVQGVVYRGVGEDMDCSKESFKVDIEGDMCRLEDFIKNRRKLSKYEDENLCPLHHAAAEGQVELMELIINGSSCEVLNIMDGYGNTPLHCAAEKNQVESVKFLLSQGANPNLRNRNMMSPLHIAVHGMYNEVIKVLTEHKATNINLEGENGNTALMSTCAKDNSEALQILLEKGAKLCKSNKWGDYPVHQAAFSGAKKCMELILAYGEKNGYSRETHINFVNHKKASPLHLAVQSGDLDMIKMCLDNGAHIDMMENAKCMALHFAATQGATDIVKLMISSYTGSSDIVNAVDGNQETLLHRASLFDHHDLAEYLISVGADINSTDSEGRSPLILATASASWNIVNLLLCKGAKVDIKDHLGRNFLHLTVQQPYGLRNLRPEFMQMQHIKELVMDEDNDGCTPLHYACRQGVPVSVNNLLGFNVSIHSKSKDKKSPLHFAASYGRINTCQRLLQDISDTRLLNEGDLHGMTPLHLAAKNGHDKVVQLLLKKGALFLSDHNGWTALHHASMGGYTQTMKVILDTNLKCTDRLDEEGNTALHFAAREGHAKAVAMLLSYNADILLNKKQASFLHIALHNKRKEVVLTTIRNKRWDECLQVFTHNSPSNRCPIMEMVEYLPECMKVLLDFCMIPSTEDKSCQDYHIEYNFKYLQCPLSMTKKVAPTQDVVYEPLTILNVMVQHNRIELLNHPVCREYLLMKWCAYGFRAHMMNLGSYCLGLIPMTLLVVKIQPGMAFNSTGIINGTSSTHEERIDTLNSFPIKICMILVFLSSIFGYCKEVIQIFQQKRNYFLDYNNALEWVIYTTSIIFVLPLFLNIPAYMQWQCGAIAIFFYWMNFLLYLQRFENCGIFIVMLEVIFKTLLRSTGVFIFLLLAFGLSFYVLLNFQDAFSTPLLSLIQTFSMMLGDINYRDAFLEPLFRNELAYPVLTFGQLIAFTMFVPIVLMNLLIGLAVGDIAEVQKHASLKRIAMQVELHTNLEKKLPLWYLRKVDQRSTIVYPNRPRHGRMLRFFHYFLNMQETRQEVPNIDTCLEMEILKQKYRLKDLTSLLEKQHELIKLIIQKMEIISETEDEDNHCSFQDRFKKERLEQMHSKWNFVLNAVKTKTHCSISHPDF

With `CC(C)(C)c1nc(-c2cccc(Cl)c2)c(CNC(=O)Nc2ccc(CO)c(F)c2)s1`, in the data set with Rattus norvegicus [1], the result was Active. Further, the Activity result in data set [2], in [3], in data set [4], in data set [5], in data set [6] and in data set [7] was “Non-Toxic” in each case. The Activity entry in [10] is “Non-Toxic”; in data set [12] it was “Non-Toxic”; in data set [13] it was 50 to 60%; in data set [18] it was “Non-Toxic”; in [21], “Non-Toxic”; in data set [22], “Non-Toxic”. The Drug uptake result in [8] is recorded as “Active”. In addition, the pKi in data set [9] was 7.94; in [20], 7.62. The negative logarithm of the EC50 (pEC50) in data set [11] is 7.03. The result in data set [14] and in [16] was inactive. For the same molecule, the LD50 in [15] is more than 2000 mg/kg; in data set [17], more than 200 mg/kg. In the data set on Rattus norvegicus [19], the MPE is given as 100%.
